# Test results: ChEMBL document CHEMBL1151761, “Radiohalogenated prostate-specific membrane antigen (PSMA)-based ureas as imaging agents for prostate cancer” (J Med Chem, 2008)
# Legend:
# [1] = Biodistribution in small intestine of PSMA expressing human PC3 PIP and PSMA deficient human PC3 flu cells xenografted SCID mouse at 2 uCi, iv after 2 hrs; type: ADME, organism-based; details: in vivo
# Summary of the method: (§1)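 Male SCID mice carried subcutaneous PSMA+ PC-3 PIP (left shoulder) and PC-3 flu (right shoulder) xenografts, 1-5 × 10^6 cells in HBSS, and were used at 3-5 mm tumor diameter. Tail-vein injection of 2 µCi radioligand; four mice per time point, killed by cervical dislocation. %ID/g from a standard dilution of the dose, decay-corrected, mean ± SD; PIP tumor:organ ratios.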
# [2] = Biodistribution in PC3 flu tumor of PSMA expressing human PC3 PIP and PSMA deficient human PC3 flu cells xenografted SCID mouse at 2 uCi, iv after 2 hrs; type: ADME, organism-based; details: in vivo; summary of the method: as §1
# [3] = Biodistribution in large intestine of PSMA expressing human PC3 PIP and PSMA deficient human PC3 flu cells xenografted SCID mouse at 2 uCi, iv after 2 hrs; type: ADME, organism-based; details: in vivo; summary of the method: as §1
# [4] = Biodistribution in small intestine of PSMA expressing human PC3 PIP and PSMA deficient human PC3 flu cells xenografted SCID mouse at 2 uCi, iv after 60 mins; type: ADME, organism-based; details: in vivo, 1 h; summary of the method: as §1
# [5] = Biodistribution in PC3 flu tumor of PSMA expressing human PC3 PIP and PSMA deficient human PC3 flu cells xenografted SCID mouse at 2 uCi, iv after 60 mins; type: ADME, organism-based; details: in vivo, 1 h; summary of the method: as §1
# [6] = Biodistribution in large intestine of PSMA expressing human PC3 PIP and PSMA deficient human PC3 flu cells xenografted SCID mouse at 2 uCi, iv after 5 hrs; type: ADME, organism-based; details: in vivo; summary of the method: as §1
# [7] = Biodistribution in large intestine of PSMA expressing human PC3 PIP and PSMA deficient human PC3 flu cells xenografted SCID mouse at 2 uCi, iv after 60 mins; type: ADME, organism-based; details: in vivo, 1 h; summary of the method: as §1
# [8] = Biodistribution in PC3 PIP tumor of PSMA expressing human PC3 PIP and PSMA deficient human PC3 flu cells xenografted SCID mouse at 2 uCi, iv after 30 mins; type: ADME, organism-based; details: in vivo, 0.5 h; summary of the method: as §1
# [9] = Biodistribution in PC3 flu tumor of PSMA expressing human PC3 PIP and PSMA deficient human PC3 flu cells xenografted SCID mouse at 2 uCi, iv after 30 mins; type: ADME, organism-based; details: in vivo, 0.5 h; summary of the method: as §1
# [10] = Biodistribution in large intestine of PSMA expressing human PC3 PIP and PSMA deficient human PC3 flu cells xenografted SCID mouse at 2 uCi, iv after 30 mins; type: ADME, organism-based; details: in vivo, 0.5 h; summary of the method: as §1
# [11] = Biodistribution in small intestine of PSMA expressing human PC3 PIP and PSMA deficient human PC3 flu cells xenografted SCID mouse at 2 uCi, iv after 5 hrs; type: ADME, organism-based; details: in vivo; summary of the method: as §1
# [12] = Biodistribution in small intestine of PSMA expressing human PC3 PIP and PSMA deficient human PC3 flu cells xenografted SCID mouse at 2 uCi, iv after 30 mins; type: ADME, organism-based; details: in vivo, 0.5 h; summary of the method: as §1
# [13] = Biodistribution in PC3 flu tumor of PSMA expressing human PC3 PIP and PSMA deficient human PC3 flu cells xenografted SCID mouse at 2 uCi, iv after 5 hrs; type: ADME, organism-based; details: in vivo; summary of the method: as §1
# [14] = target: T1, Glutamate carboxypeptidase 2 (Homo sapiens, UniProt Q04609); assay: Inhibition of PSMA in human LNCaP cell extract using [3H]NAAG by radiometric assay; type: cell-free
# [15] = target: T1, Glutamate carboxypeptidase 2; assay: Inhibition of PSMA in human LNCaP cell extract using [3H]NAAG by fluorescence-based assay; type: cell-free
# T1 sequence (Q04609 whole entry): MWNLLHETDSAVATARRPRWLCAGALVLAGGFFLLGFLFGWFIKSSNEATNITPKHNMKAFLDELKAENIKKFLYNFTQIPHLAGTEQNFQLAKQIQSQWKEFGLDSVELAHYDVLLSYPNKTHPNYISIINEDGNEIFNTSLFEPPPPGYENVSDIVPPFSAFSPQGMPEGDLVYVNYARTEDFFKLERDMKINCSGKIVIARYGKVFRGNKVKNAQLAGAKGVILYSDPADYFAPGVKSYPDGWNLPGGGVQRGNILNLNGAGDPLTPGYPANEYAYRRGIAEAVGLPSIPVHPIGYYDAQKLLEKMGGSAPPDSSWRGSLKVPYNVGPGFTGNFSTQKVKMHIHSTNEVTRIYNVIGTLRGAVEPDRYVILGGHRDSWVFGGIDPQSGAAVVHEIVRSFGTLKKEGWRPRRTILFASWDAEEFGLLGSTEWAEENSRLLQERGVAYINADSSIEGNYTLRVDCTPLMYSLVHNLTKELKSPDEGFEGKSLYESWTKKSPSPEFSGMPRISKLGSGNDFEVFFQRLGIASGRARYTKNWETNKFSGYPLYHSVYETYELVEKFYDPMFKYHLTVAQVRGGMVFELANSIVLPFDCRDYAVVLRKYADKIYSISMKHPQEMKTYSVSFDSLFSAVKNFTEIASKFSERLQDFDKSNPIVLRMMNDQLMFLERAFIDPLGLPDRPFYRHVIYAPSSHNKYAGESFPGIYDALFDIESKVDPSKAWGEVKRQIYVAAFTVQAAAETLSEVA
SMILES,Drug uptake [1] [% ID/g],Drug uptake [2] [% ID/g],Drug uptake [3] [% ID/g],Drug uptake [4] [% ID/g],Drug uptake [5] [% ID/g],Drug uptake [6] [% ID/g],Drug uptake [7] [% ID/g],Drug uptake [8] [% ID/g],Drug uptake [9] [% ID/g],Drug uptake [10] [% ID/g],Drug uptake [11] [% ID/g],Drug uptake [12] [% ID/g],Drug uptake [13] [% ID/g],Ki [14] [nM],Ki [15] [nM]
O=C(O)CC[C@H](NC(=O)N[C@@H](CCCCNC(=O)c1ccc([125I])cc1)C(=O)O)C(=O)O,1.5,0.7,0.6,3.8,1.2,0.7,1,8.8,1.8,1.4,1.5,4.9,0.6,,
O=C(O)CC[C@H](NC(=O)N[C@@H](CCCCNC(=O)c1cncc([125I])c1)C(=O)O)C(=O)O,,,,,0.6,,0.6,,0.8,,,,,,
O=C(O)CC[C@H](NC(=O)N[C@@H](CCCCNC(=O)c1ccc(F)cc1)C(=O)O)C(=O)O,,,,,,,,,,,,,,0.256,0.194
